# In ChEMBL document CHEMBL1140571, “New 1,8-naphthyridine and quinoline derivatives as CB2 selective agonists” (Bioorg Med Chem Lett, 2007):
# Tests used:
# Cannabinoid receptor 2 = Cannabinoid receptor 2 (Homo sapiens, UniProt P34972); test: Displacement of [3H]CP-55940 from human recombinant CB2 receptor expressed in HEK293 cells; format: cell-based
# Homo sapiens = organism: Homo sapiens; test: Selectivity for human CB2 over human CB1
# Cannabinoid receptor 1 = Cannabinoid receptor 1 (Homo sapiens, UniProt P21554); test: biochemical; format: cell-based, HEK293
# Sequence of Cannabinoid receptor 1 (P21554 whole entry): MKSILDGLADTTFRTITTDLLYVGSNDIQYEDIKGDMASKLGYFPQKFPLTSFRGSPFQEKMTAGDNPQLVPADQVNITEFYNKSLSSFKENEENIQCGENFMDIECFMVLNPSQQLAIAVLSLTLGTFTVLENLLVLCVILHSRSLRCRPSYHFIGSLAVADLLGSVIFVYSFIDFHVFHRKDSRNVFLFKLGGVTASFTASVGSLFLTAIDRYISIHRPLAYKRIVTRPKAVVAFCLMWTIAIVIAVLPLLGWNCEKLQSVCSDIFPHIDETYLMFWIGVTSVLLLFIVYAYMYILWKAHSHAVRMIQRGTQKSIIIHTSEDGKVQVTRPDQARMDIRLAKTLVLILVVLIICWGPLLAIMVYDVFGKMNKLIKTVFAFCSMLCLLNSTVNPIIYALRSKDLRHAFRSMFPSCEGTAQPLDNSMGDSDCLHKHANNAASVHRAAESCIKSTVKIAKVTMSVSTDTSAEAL
# Mus musculus [1] = test: Antinociceptive activity in Swiss Albino mouse assessed as licking latency time at 10 mg/kg, po after 15 mins by hot plate test; format: functional
# How it was run: (§1)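 Mice held at 22 ± 1 °C on a 12 h light/dark cycle and given oral doses in CMC vehicle. In the hot-plate test the container was kept at 52.5 ± 0.1 °C and the endpoint was licking of the fore or hind paws, timed before dosing and after it. Pretest scorers below 12 s or above 18 s were rejected. Cut-off 45 s. AM630 0.6 mg/kg po given simultaneously. Mean ± SEM, ANOVA with Fisher PLSD, P<0.05.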
# Mus musculus [2] = test: Effect on motor coordination in Swiss Albino mouse at 50 mg/kg, po after 30 mins by rotarod test; format: organism-based; design: dose 50 mg/kg, route oral; settings: in vivo, 0.5 h
# How it was run: (§2)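 Mice were dosed orally in CMC vehicle and tested on a rotarod with a 3 cm diameter non-slip rotating rod, counting falls before dosing and at 15, 30 and 45 min after. Pretest scorers below 3 or above 6 falls were rejected. Ten mice per group. Mean ± SEM, ANOVA with Fisher PLSD, P<0.05.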
# Mus musculus [3] = test: Effect on Swiss Albino mouse assessed as licking latency time at 0.06 mg/kg, po after 45 mins by hot plate test; format: functional
# Mus musculus [4] = test: Antinociceptive activity in Swiss Albino mouse assessed as licking latency time at 50 mg/kg, po in presence of CB2 antagonist AM630 after 30 mins; format: functional; how it was run: as §1
# Mus musculus [5] = test: Antinociceptive activity in Swiss Albino mouse assessed as licking latency time at 30 mg/kg, po after 15 mins by hot plate test; format: functional; how it was run: as §1
# Mus musculus [6] = test: Effect on Swiss Albino mouse assessed as licking latency time at 0.06 mg/kg, po after 15 mins by hot plate test; format: functional
# Mus musculus [7] = test: Antinociceptive activity in Swiss Albino mouse assessed as licking latency time at 30 mg/kg, po after 30 mins by hot plate test; format: functional; how it was run: as §1
# Mus musculus [8] = test: Antinociceptive activity in Swiss Albino mouse assessed as licking latency time at 10 mg/kg, po after 45 mins by hot plate test; format: functional; how it was run: as §1
# Mus musculus [9] = test: Effect on Swiss Albino mouse assessed as licking latency time at 0.06 mg/kg, po after 30 mins by hot plate test; format: functional
# Mus musculus [10] = test: Antinociceptive activity in Swiss Albino mouse assessed as licking latency time at 50 mg/kg, po after 45 mins by hot plate test; format: functional; how it was run: as §1
# Mus musculus [11] = test: Antinociceptive activity in Swiss Albino mouse assessed as licking latency time at 50 mg/kg, po after 30 mins by hot plate test; format: functional; how it was run: as §1
# Mus musculus [12] = test: Effect on motor coordination in Swiss Albino mouse at 50 mg/kg, po after 45 mins by rotarod test; format: organism-based; design: dose 50 mg/kg, route oral; settings: in vivo, 0.75 h; how it was run: as §2
# Mus musculus [13] = test: Antinociceptive activity in Swiss Albino mouse assessed as licking latency time at 50 mg/kg, po in presence of CB2 antagonist AM630 after 15 mins; format: functional; how it was run: as §1
# Mus musculus [14] = test: Antinociceptive activity in Swiss Albino mouse assessed as licking latency time at 50 mg/kg, po in presence of CB2 antagonist AM630 after 45 mins; format: functional; how it was run: as §1
# Mus musculus [15] = test: Effect on motor coordination in Swiss Albino mouse at 50 mg/kg, po after 15 mins by rotarod test; format: organism-based; design: dose 50 mg/kg, route oral; settings: in vivo, 0.25 h; how it was run: as §2
# Mus musculus [16] = test: Antinociceptive activity in Swiss Albino mouse assessed as licking latency time at 30 mg/kg, po after 45 mins by hot plate test; format: functional; how it was run: as §1
# Mus musculus [17] = test: Antinociceptive activity in Swiss Albino mouse assessed as licking latency time at 50 mg/kg, po after 15 mins by hot plate test; format: functional; how it was run: as §1
# Mus musculus [18] = test: Antinociceptive activity in Swiss Albino mouse assessed as licking latency time at 10 mg/kg, po after 30 mins by hot plate test; format: functional; how it was run: as §1
# Sequence of Cannabinoid receptor 2 (P34972 whole entry): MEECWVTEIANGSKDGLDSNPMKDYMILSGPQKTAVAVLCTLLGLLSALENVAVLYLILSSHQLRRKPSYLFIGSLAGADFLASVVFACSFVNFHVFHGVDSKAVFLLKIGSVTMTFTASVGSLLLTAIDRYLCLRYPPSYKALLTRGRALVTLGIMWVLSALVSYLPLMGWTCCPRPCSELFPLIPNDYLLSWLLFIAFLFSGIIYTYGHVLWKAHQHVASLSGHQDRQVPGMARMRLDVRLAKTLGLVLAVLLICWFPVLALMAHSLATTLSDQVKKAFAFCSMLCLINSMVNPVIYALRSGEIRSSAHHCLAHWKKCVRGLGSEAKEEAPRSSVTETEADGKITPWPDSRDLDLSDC
compound,measurement,setting,value
CCCCC/C=C\C/C=C\C/C=C\C/C=C\CCCC(=O)NCCCl,Ki,Cannabinoid receptor 2,95 nM
same,Ratio Ki,Homo sapiens,0.06
same,Ki,Cannabinoid receptor 1,5.3 nM
COc1ccc2c(=O)c(C(=O)NC3CCCCC3)cn(CCN3CCOCC3)c2c1,Ki,Cannabinoid receptor 2,79 nM
same,Ratio Ki,Homo sapiens,37
same,Ki,Cannabinoid receptor 1,2920 nM
COc1ccc(C(=O)c2c(C)n(CCN3CCOCC3)c3cc(I)ccc23)cc1,Ki,Cannabinoid receptor 2,36 nM
Nc1ccc2c(=O)cc(C(=O)NC3CCCCC3)n(Cc3ccccc3)c2n1,Ki,Cannabinoid receptor 2,7900 nM
same,Ratio Ki,Homo sapiens,0.71
same,Ki,Cannabinoid receptor 1,5600 nM
O=c1c2cn(Cc3ccccc3)c3cc(Cl)ccc3c-2nn1C1CCCCC1,Ki,Cannabinoid receptor 2,1640 nM
same,Ratio Ki,Homo sapiens,0.34
same,Ki,Cannabinoid receptor 1,560 nM
O=c1c2cn(CCN3CCOCC3)c3ccccc3c-2nn1C1CCCCC1,Ki,Cannabinoid receptor 2,> 7900 nM
same,Ki,Cannabinoid receptor 1,> 5600 nM
COc1ccc2c(=O)c(C(=O)NC3CCCCC3)cn(Cc3ccccc3)c2n1,Ki,Cannabinoid receptor 2,11 nM
same,Activity,Mus musculus [1],17.1 s
same,Activity,Mus musculus [2],0.2
same,Activity,Mus musculus [3],16.3 s
same,Ratio Ki,Homo sapiens,51
same,Activity,Mus musculus [4],19.2 s
same,Activity,Mus musculus [5],16.6 s
same,Activity,Mus musculus [6],16.6 s
same,Activity,Mus musculus [7],19.5 s
same,Activity,Mus musculus [8],16.7 s
same,Activity,Mus musculus [9],18 s
same,Activity,Mus musculus [10],18.2 s
same,Activity,Mus musculus [11],22.5 s
same,Activity,Mus musculus [12],0.2
same,Activity,Mus musculus [13],18.1 s
same,Activity,Mus musculus [14],17.6 s
same,Activity,Mus musculus [15],0.7
same,Activity,Mus musculus [16],17.4 s
same,Activity,Mus musculus [17],19.2 s
same,Ki,Cannabinoid receptor 1,560 nM
same,Activity,Mus musculus [18],18.5 s
CN(C)c1ccc2c(=O)c(C(=O)NC3CCCCC3)cn(CCN3CCOCC3)c2n1,Ki,Cannabinoid receptor 2,94 nM
same,Ki,Cannabinoid receptor 1,> 5600 nM
CCCCCCC(C)(C)c1cc(O)c2c(c1)OC(C)(C)[C@@H]1CC=C(CO)C[C@@H]21,Ki,Cannabinoid receptor 1,0.18 nM
O=c1c2cn(Cc3ccccc3)c3ccccc3c-2nn1C1CCCCC1,Ki,Cannabinoid receptor 2,790 nM
same,Ratio Ki,Homo sapiens,0.78
same,Ki,Cannabinoid receptor 1,620 nM
O=c1c2cn(CCN3CCOCC3)c3ccccc3c-2nn1-c1ccccc1,Ki,Cannabinoid receptor 2,2280 nM
same,Ratio Ki,Homo sapiens,1.2
same,Ki,Cannabinoid receptor 1,2800 nM
O=C(NC1CCCCCC1)c1cn(Cc2ccccc2)c2ccccc2c1=O,Ki,Cannabinoid receptor 2,6.4 nM
same,Ratio Ki,Homo sapiens,2.6
same,Ki,Cannabinoid receptor 1,17 nM
COc1ccc2c(=O)c(C(=O)NC3CCCCC3)cn(Cc3ccccc3)c2c1,Ki,Cannabinoid receptor 2,79 nM
O=C(NC1CCCCCC1)c1cn(CCN2CCOCC2)c2ccccc2c1=O,Ki,Cannabinoid receptor 2,28 nM
same,Ratio Ki,Homo sapiens,10.3
same,Ki,Cannabinoid receptor 1,290 nM
